The source made the active and inactive calls. No cut-off for these calls is given here.
Experiments:
[1] = system: Trypanosoma brucei brucei; test: Antitrypanosomal activity against Trypanosoma brucei brucei TC221 after 72 hrs by alamar blue assay; assay type: functional, organism-based; settings: TC221, 72 h
Method in brief: (§1)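 T. b. brucei TC 221 trypomastigotes grown in Baltz medium; 10⁴ parasites/mL exposed to graded compound concentrations (DMSO or 0.1 M NaOH solutions) at 37 °C, 5% CO₂. Alamar Blue absorbance at 550 nm (reference 630 nm) read at 48 h and 72 h. Parasite-only and compound-only controls; ED₅₀ by linear interpolation of three measurements.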

[2] = Selectivity index, ratio of CC50 for human HeLa cells to IC50 for Plasmodium falciparum Dd2 […] cells; assay type: functional
Method in brief: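 Selectivity index computed as HeLa CC₅₀ (72 h methylene blue assay) divided by P. falciparum Dd2 IC₅₀ (72 h [³H]-hypoxanthine assay).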

[3] = Cytotoxicity against human HeLa cells after 72 hrs by methylene blue staining; assay type: cell-based
Method in brief: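 HeLa cells in RPMI 1640 with 10% heat-inactivated FBS and gentamicin; ~10,000 cells/well preincubated 48 h, then exposed to compound (DMSO stock 10 mg/mL diluted 1:200) for 72 h at 37 °C, 5% CO₂. Glutaraldehyde fixation, 0.05% methylene blue staining, elution with 0.33 M HCl, OD 660 nm.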

Plasmodium falciparum = test: Antimalarial activity against Plasmodium falciparum Dd2 […] cells after 72 hrs by [3H]hypoxanthine incorporation assay; assay type: functional, organism-based
Method in brief: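 Synchronized (sorbitol) blood-stage P. falciparum Dd2 cultures exposed to a range of compound concentrations for 72 h; growth read by [³H]-hypoxanthine incorporation, percent inhibition used to derive IC₅₀. At least three independent repeats, mean ± SEM.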

[4] = target: T1, Multidrug resistance protein Pgh1 (Plasmodium falciparum) (UniProt Q9NG76); test: Inhibition of Plasmodium PGH1-mediated fluorochrome accumulation into parasite digestive vacuole at […] concentration
T1 sequence (whole entry): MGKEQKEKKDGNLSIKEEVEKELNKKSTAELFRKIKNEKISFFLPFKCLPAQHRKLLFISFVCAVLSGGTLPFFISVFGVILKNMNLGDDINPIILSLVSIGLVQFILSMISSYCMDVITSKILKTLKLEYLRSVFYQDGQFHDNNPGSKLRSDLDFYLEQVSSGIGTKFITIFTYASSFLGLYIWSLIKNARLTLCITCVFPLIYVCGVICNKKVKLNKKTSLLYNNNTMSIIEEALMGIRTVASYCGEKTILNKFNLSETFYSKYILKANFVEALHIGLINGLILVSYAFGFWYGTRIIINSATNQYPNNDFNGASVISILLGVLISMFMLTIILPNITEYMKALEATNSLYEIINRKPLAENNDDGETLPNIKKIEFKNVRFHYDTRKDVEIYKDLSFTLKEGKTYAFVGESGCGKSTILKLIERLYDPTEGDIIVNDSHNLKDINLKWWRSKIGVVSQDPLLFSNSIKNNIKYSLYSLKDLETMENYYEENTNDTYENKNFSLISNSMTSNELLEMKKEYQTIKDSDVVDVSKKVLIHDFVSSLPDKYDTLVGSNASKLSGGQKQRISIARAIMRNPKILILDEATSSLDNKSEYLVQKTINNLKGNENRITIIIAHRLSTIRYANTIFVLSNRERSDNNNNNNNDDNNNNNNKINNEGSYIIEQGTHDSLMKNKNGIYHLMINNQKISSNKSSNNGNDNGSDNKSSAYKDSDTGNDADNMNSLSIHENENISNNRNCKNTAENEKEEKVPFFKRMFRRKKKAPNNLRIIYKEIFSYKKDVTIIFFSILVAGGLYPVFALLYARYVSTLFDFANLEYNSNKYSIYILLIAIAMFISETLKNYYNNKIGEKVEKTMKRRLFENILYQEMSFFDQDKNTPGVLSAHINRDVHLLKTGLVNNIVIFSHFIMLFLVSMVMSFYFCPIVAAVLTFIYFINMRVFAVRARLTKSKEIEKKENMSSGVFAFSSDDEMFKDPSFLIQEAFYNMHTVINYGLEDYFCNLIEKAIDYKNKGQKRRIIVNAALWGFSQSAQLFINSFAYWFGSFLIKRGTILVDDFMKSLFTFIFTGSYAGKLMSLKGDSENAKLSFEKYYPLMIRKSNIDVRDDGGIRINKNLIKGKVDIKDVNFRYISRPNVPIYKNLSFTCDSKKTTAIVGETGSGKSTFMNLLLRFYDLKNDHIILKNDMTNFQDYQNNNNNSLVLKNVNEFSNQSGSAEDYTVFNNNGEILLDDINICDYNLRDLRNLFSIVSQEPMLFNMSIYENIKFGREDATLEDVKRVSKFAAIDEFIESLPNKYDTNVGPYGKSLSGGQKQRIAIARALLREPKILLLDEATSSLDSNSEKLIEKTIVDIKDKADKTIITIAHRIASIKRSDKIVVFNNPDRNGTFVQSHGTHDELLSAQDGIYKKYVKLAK

[5] = system: Trypanosoma brucei brucei; test: Antitrypanosomal activity against Trypanosoma brucei brucei TC221 after 48 hrs by alamar blue assay; assay type: functional, organism-based; settings: TC221, 48 h; method in brief: as §1
[6] = target: ATP-dependent translocase ABCB1 (Homo sapiens, UniProt P08183); test: Inhibition of ABCB1 overexpressed in human CCRF-CEM/VCR1000 cell assessed as inhibition of daunomycin efflux after 30 mins by FACS analysis

SMILES | IC50 [1] [µM] | Ratio CC50/IC50 [2] | CC50 at 72 h [3] [µM] | IC50 (Plasmodium falciparum) [µM] | inhibition [4] | IC50 [5] [µM] | EC50 [6] [µM]
CN1CCN(C(C(=O)Nc2ccc(NC(=O)c3cccnc3)cc2C(=O)c2ccccc2)c2ccccc2)CC1 (configuration not stated) | 7.02 | 16 | 37 | 2.26 | inactive | 5.06 | 5.12
CN1CCN(C(C(=O)Nc2ccc(NC(=O)Cc3ccccc3)cc2C(=O)c2ccccc2)c2ccccc2)CC1 (racemic) | 3.25 | 8 | 16 | 2 | inactive | 3.64 | 0.36
CN1CCN(C(C(=O)Nc2ccc(NC(=O)C(C)(C)C)cc2C(=O)c2ccccc2)c2ccccc2)CC1 (racemic) | 4.67 | 15 | 45 | 3.04 | inactive | 11.4 | 0.39
CCC(=O)Nc1ccc(NC(=O)C(c2ccccc2)N2CCN(C)CC2)c(C(=O)c2ccccc2)c1 (racemic) | 24.6 | 12 | 84 | 7.19 | inactive | 16.7 | 3.3
CN1CCN(C(C(=O)Nc2ccc(NC(=O)c3ccc4ccccc4c3)cc2C(=O)c2ccccc2)c2ccccc2)CC1 (racemic) | 2.64 | 17 | 4 | 0.24 | inactive | 1.98 | 0.04
CN1CCN(CC(=O)Nc2ccc(NC(=O)c3ccccc3)cc2C(=O)c2ccccc2)CC1 | 83.2 | >7 | > 109 | > 16 | inactive | 49.4 | 
CC1CCN(C(=O)Nc2ccc(NC(=O)C(c3ccccc3)N3CCN(C)CC3)c(C(=O)c3ccccc3)c2)CC1 (configuration not stated) |  |  |  | > 16 | inactive |  | 4.97
CC(=O)Nc1ccc(NC(=O)C(c2ccccc2)N2CCN(C)CC2)c(C(=O)c2ccccc2)c1 (racemic) | 6.59 | 11 | 105 | 9.72 | inactive | 9.05 | 6.29
CN1CCN(CC(=O)Nc2ccc(NC(=O)c3ccc4ccccc4c3)cc2C(=O)c2ccccc2)CC1 | 2.01 | 5 | 9 | 2.01 | inactive | 0.81 | 0.48
CC(C)N(C(=O)Nc1ccc(NC(=O)C(c2ccccc2)N2CCN(C)CC2)c(C(=O)c2ccccc2)c1)C(C)C (configuration not stated) |  | 36 | 4 | 0.11 | inactive |  | 0.46
CN1CCN(C(C(=O)Nc2ccc(NS(C)(=O)=O)cc2C(=O)c2ccccc2)c2ccccc2)CC1 (racemic) | 5.84 | 9 | 99 | 10.6 | inactive | 5.58 | 15.5
CN1CCN(C(C(=O)Nc2ccc(NC(=O)c3ccccc3)cc2C(=O)c2ccccc2)c2ccccc2)CC1 (racemic) | 3.28 | 10 | 16 | 1.61 | inactive | 3.28 | 0.24
CN1CCN(C(C(=O)Nc2ccc(NC(=O)CCc3ccccc3)cc2C(=O)c2ccccc2)c2ccccc2)CC1 (racemic) | 3.02 | 4 | 8 | 1.8 | inactive | 3.27 | 0.06
CN1CCN(C(C(=O)Nc2ccc(NC(=O)c3cccc4ccccc34)cc2C(=O)c2ccccc2)c2ccccc2)CC1 (racemic) | 2.68 | 4 | 4 | 0.93 | inactive | 1.93 | 0.23
CN1CCN(CC(=O)Nc2ccc(NC(=O)CCc3ccccc3)cc2C(=O)c2ccccc2)CC1 | 21.9 | 12 | 80 | 6.72 | inactive | 13.9 | 2.23
CN1CCN(C(C(=O)Nc2ccc(N(S(=O)(=O)c3ccccc3)S(=O)(=O)c3ccccc3)cc2C(=O)c2ccccc2)c2ccccc2)CC1 (racemic) | 3.12 | 10 | 12 | 1.24 | inactive | 3.01 | 0.04
CCC(=O)Nc1ccc(NC(=O)CN2CCN(C)CC2)c(C(=O)c2ccccc2)c1 | 71.5 | >8 | > 122 | > 16 | inactive | 53.4 | 
CC(=O)Nc1ccc(NC(=O)CN2CCN(C)CC2)c(C(=O)c2ccccc2)c1 | 22.9 | 6 | 53 | 9.45 | inactive | 23.1 | 

From ChEMBL document CHEMBL1152663, “Antimalarial and antitrypanosomal activity of a series of amide and sulfonamide derivatives of a 2,5-diaminobenzophenone” (Bioorg Med Chem, 2009)
